We go through 3 compounds from article PMC2835692 (Journal of cardiovascular pharmacology, 2009).

Like-named read-outs stand apart in the source and are kept apart here.

The target of data set [1] is recombinant human MMP-8 catalytic domain (Homo sapiens, UniProt P22894). Description: Recombinant MMP fluorescent assay, MMP-8. In kind it is biochemical. The conditions noted are these: read-out: IC50 MMP-8; 1 hour preincubation at 37°C.
Data set [2] has as its target T1, recombinant human MMP-7 catalytic domain (Homo sapiens, UniProt P09237).
T1 sequence (P09237 95-267): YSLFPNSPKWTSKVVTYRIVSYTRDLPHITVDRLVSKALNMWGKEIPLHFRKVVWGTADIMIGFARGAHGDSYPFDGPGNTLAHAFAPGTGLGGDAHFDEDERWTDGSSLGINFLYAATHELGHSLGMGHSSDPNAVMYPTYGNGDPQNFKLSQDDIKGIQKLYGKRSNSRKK
Description: Recombinant MMP fluorescent assay, MMP-7. In kind it is biochemical. In a few lines: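 Kit-based fluorogenic substrate assay. Test compound was dissolved in DMSO, with 0.005% final DMSO in buffer (50 mM HEPES, 10 mM CaCl2, 0.05% Brij-35, pH 7.5). Substrate was added to start the reaction. Fluorescence (ex 335/em 405 nm) was read every 60 s for 30 min, with 1 s shaking between reads. Rates came from linear kinetic regions; IC50 from activity versus log[inhibitor]. o-Phenanthroline confirmed MMP-dependent cleavage.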

The subject of data set [3] is isolated stunned rat hearts. Description: Langendorff isolated perfused rat heart, stunning. To be noted: for Improvement in RPP versus controls: at 30-minute reperfusion; for Coronary flow rates versus controls: during reperfusion; for cTnI release versus controls: after ischemia.
The test system of data set [4] is cocultured neonatal rat cardiac fibroblasts/myocytes. Kind of data set: MTT cell viability assay. Type of data set: cell-based. To be noted: 24 hours incubation. Background: Formazan colour is commonly taken as a measure of viable cells.
For data set [5], the target named is recombinant human MMP-12 catalytic domain (Homo sapiens, UniProt P39900). Kind of data set: Recombinant MMP fluorescent assay, MMP-12. Type of data set: biochemical.
Data set [6] concerns the target recombinant human MMP-9 catalytic domain (Homo sapiens, UniProt P14780). Kind of data set: Recombinant MMP fluorescent assay, MMP-9. In kind it is biochemical. The conditions noted are these: read-out: IC50 MMP-9; 1 hour preincubation at 37°C.
Data set [7] concerns isolated infarcted rat hearts. Description: Langendorff isolated perfused rat heart, infarction. The conditions noted are these: 5 μM.
For data set [8], the target named is T2, recombinant human MMP-1 catalytic domain (Homo sapiens, UniProt P03956).
T2 sequence (P03956 100-269 limits assumed): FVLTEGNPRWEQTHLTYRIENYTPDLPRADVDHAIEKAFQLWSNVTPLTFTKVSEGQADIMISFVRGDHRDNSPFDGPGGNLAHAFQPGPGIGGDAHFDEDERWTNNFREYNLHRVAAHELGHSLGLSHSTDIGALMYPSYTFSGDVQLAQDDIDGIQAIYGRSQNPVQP
Description: Recombinant MMP fluorescent assay, MMP-1. Type of data set: biochemical. To be noted: read-out: IC50 MMP-1; 1 hour preincubation at 37°C.

The target of data set [9] is recombinant human MMP-13 catalytic domain (Homo sapiens, UniProt P45452). Description: Recombinant MMP fluorescent assay, MMP-13. In kind it is biochemical. The conditions noted are these: read-out: IC50 MMP-13; 1 hour preincubation at 37°C.
Data set [10] concerns the target recombinant human MMP-3 catalytic domain (Homo sapiens, UniProt P08254). Description: Recombinant MMP fluorescent assay, MMP-3. Type of data set: biochemical. To be noted: read-out: IC50 MMP-3; 1 hour preincubation at 37°C.
The target of data set [11] is recombinant human MMP-2 catalytic domain (Homo sapiens, UniProt P08253). Kind of data set: Recombinant MMP fluorescent assay, MMP-2. Type of data set: biochemical. The conditions noted are these: read-out: IC50 MMP-2; 1 hour preincubation at 37°C.
[12] abbreviates: read-out: IC50 MMP-7, 1 hour preincubation at 37°C.
The mark [13] stands for this setting: read-out: IC50 MMP-12, 1 hour preincubation at 37°C.

Chain of recombinant human MMP-12 catalytic domain (P39900 106-263 limits assumed): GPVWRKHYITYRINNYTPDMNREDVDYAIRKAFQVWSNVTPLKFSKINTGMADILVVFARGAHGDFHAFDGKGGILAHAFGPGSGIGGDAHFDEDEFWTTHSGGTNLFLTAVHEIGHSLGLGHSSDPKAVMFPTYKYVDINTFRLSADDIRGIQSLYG
Chain of recombinant human MMP-9 catalytic domain (P14780 107-444 limits assumed): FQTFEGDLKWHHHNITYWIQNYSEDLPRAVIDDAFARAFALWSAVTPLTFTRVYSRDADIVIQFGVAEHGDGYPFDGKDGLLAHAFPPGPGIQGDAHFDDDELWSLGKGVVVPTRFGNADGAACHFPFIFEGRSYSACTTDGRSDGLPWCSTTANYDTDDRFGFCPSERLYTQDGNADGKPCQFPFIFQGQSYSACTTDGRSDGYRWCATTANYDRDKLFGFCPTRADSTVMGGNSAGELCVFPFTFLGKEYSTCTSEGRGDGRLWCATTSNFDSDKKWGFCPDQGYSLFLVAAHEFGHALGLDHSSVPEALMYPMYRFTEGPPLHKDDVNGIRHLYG
Chain of recombinant human MMP-8 catalytic domain (P22894 100-262 limits assumed): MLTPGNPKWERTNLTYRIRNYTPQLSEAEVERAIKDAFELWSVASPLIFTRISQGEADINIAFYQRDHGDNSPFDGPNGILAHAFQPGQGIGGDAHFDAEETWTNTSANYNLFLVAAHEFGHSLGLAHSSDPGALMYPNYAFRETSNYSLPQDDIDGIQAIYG
Chain of recombinant human MMP-2 catalytic domain (P08253 110-446 limits assumed): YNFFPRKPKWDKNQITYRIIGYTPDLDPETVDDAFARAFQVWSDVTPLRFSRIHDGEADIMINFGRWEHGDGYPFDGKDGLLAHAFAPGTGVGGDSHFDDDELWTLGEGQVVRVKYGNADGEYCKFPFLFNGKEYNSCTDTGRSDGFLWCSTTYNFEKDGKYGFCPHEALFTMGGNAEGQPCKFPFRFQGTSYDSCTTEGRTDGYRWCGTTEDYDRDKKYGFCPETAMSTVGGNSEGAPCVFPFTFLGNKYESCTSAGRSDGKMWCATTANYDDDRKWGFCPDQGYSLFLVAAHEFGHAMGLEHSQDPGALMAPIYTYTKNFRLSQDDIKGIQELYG
Chain of recombinant human MMP-3 catalytic domain (P08254 100-272 limits assumed): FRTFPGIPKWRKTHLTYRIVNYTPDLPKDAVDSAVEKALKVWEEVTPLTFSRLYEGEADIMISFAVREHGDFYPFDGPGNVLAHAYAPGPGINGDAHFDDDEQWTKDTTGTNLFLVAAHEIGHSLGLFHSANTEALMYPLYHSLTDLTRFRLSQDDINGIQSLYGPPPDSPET

Usually IC50 stands for the concentration needed to halve the response being measured. As for `CC(C)[C@H](NS(=O)(=O)c1ccc(-c2ccc(Br)cc2)cc1)C(=O)O` [PD166793, reference compound], the IC50 in data set [1] was less than 50 nM; in [2] (setting [12]), 3000 nM; in [5] (setting [13]) it was less than 50 nM; in [6] it was 3 µM. For the same compound, the “Improvement in RPP versus controls” value in [3] (5 μM, stunned hearts) is ~ 8%. Besides, in data set [3] (5 μM, stunned hearts), the “Coronary flow rates versus controls” value was “did not improve coronary flow rates”. Moreover, in data set [3] (stunned hearts), the “cTnI release versus controls” value was “no significant changes in cTnI release”. Moreover, in data set [4], the “Concentration with loss of cell viability” value is “greater than 10 μM”.
`COc1ccc(S(=O)(=O)N(Cc2cccnc2)[C@@H](C(=O)NO)C(C)C)cc1` [CGS27023A]: the IC50 in data set [2] (IC50 MMP-7, 1 hour preincubation at 37°C) was 500 nM; in data set [5] (IC50 MMP-12, 1 hour preincubation at 37°C), less than 50 nM; in [5] (IC50 MMP-12, as stated in discussion text) it was not above 50 nM. The “Improvement in RPP versus controls” value in [3] (5 μM, stunned hearts) was ~ 8%. Besides, the “Coronary flow rates versus controls” value in data set [3] (5 μM, stunned hearts) is “did not improve coronary flow rates”. Moreover, the “cTnI release versus controls” value in data set [3] (stunned hearts) is “no significant changes in cTnI release”.
Consider `O=C(NCc1ccc(-c2ccccc2)cc1)c1cccc(=O)n1O` [1,2-HOPO-2], for which the IC50 in data set [1] was 86 nM; in [2] (setting [12]) it was more than 50000 nM; in [8], more than 50 µM; in data set [9] it was 4.1 µM; in data set [10] it was 560 nM; in data set [5] (setting [13]), 18 nM. Moreover, the results for the IC50 in [11] and in data set [6] were 920 nM and 27.1 µM, respectively. Besides, the “Reduction of collagen degradation versus controls” value in [7] (30-minute global ischemia (infarction), opalation) was ~ 60%. For the same compound, the “Collagen degradation (opalation)” value in data set [7] (30-minute global ischemia (infarction), controls 1.53 ± 0.66) amounted to 0.56 ± 0.29 AFU. Moreover, in data set [7] (30-minute global ischemia, data not shown), the “Troponin I release” value was “significantly reduced troponin I release”. Further, the “Coronary flow rates versus controls” value in [7] (conditions of infarction, data not shown) is recorded as “higher coronary flow rates versus controls”; in data set [3] (5 μM, stunned hearts), “higher coronary flow rates versus controls”. In addition, the “Improved recovery in RPP versus controls” value in data set [7] (infarcted hearts, at 30-minute reperfusion) was ~ 17%. Moreover, the “RPP in treated hearts” value in data set [7] (infarcted hearts, at 30-minute reperfusion, controls 28%) worked out at 45%. The “Peak systolic pressure (PSP)” value in data set [3] (5 μM, data not shown) is recorded as “significant rise in PSP”. For the same compound, in data set [3] (5 μM, stunned hearts), the “Reduction in myocardial edema versus controls” value was ~ 10%. Moreover, in data set [3] (5 μM, stunned hearts (20-minute GNFI), controls 1.49 ± 1.0), the “Collagen damage (opalation)” value is reported as 1.45 ± 0.89 AFU. Besides, the “Improvement in RPP versus controls” value in [3] (5 μM, stunned hearts) is reported as ~ 23%. In data set [3] (5 μM, stunned hearts, end of reperfusion), the “Reduction in ventricular wet weight versus controls” value is ~ 15%. This compound returned a Ventricular wet weight in [3] (5 μM, stunned hearts, end of reperfusion, controls 820 ± 72) of 700 ± 34 mg. The “Wet to dry weight ratio (edema)” value in data set [3] (5 μM, stunned hearts, controls 5.4 ± 0.21) came to 4.9 ± 0.02. Also, the “Reduction of muscle damage” value in data set [3] (abstract, troponin I) is on record as ~ 25%. For the same compound, the “Improvement in coronary flow rates” value in data set [3] (abstract, versus controls) was ~ 22%. Besides, the “cTnI release versus controls” value in data set [3] (stunned hearts) is “significant reductions in cTnI release versus controls”. In data set [4] (0.01-1000 μM tested), the “Concentration without compromise of cell viability (lack of cytotoxicity)” value is less than 10 µM.
